Screens deposited in PubChem by Broad Institute.
Compounds with a hit are over-represented: about 3.8% of the library has one in this group of screens.
FN deposit inh: inhibitors of fibronectin matrix deposition, primary screen, AH1F cells, Alexa488-fibronectin fluorescence, plate reader; inhibition, % at 12.6 µM; AID 743247, 2014; actives 0.086% (n = 350,000); AH1F fibroblasts, overnight;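 active means mean inhibition across replicates of 30% or more, regardless of how many single replicates reach that level; inconclusive means mean under 30% yet at least half of replicates reach 30%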;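 further: positive control wells lacked labelled fibronectin entirely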
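Schedule: 1 h cell adhesion before compound, then overnight fibronectin incubation; test system: AH1F fibroblast monolayer depositing Alexa488-labelled fibronectin into matrix; quantity: 10000 AH1F cells per well; probe or stimulus: fluorescent fibronectin at 24 nM final; signal: fluorescence, ex 485 nm, em 525 nm; evaluation: percent inhibition as loss of matrix-bound fibronectin fluorescence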
ARNT-TACC3 inh: disruptors of ARNT/TACC3 protein interaction, primary screen, biochemical, AlphaScreen, single concentration; Transforming acidic coiled-coil-containing protein 3 (Homo sapiens), Q9Y6A5; AlphaScreen His-ARNT PAS-B/GST-TACC3 binding, luminescence; TACC3 fragment carries E629A point mutation; inhibition, % at 9.99 µM; actives 0.66% (n = 390,000);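 active means mean inhibition of replicates at least 50% and at least half of replicates each reaching 50%; inconclusive means half or more replicates reach 50% but mean below 50%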;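 further: 0% = complete ARNT plus TACC3 wells and 100% = ARNT alone without TACC3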
FGF22 binding-1: binders of human FGF22 protein, primary screen, FGF22 synaptogenesis inhibitor project, biophysical, thermal shift, single point | Fibroblast growth factor 22 (Homo sapiens), Q9HCT0 | recombinant FGF22 thermal shift, SYPRO orange fluorescence; percent of sucrose octasulfate shift, DMSO zero | activity (Tm shift, normalised), % at 9.99 µM | actives 1.5% (n = 340,000);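 active means mean Tm shift, scaled 0 neutral to 100 positive control, at about 1.3% or above, every replicate too, limit read from the data; inconclusive means no clear call, values can overlap the other calls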
Target sequence (Q9HCT0 whole entry, looked up): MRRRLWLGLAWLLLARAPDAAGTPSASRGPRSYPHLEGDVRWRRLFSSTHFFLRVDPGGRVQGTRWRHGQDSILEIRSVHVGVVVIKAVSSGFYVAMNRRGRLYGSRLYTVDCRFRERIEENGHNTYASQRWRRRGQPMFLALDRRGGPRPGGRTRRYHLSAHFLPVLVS
DENV2 CPE: inhibitors of DENV2 cytopathic effect, primary screen, cell-based, plate reader, single concentration | DENV2-infected cells, cytopathic effect rescue | CPE inhibition, % at 9.99 µM | actives 1.7% (n = 350,000) | AID 651640, 2012; in the data active means CPE inhibition above about 20%, passing the limit was not always enough; inconclusive means no clear call, values can overlap the other calls; tested in BHK-21 cells;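 further: 0% = median of neutral control wells and 100% = median of positive control wells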
SIRT5 block: SIRT5 desuccinylase inhibitors, primary screen, biochemical, fluorescence imaging, single point, set 5; inhibition, % at 15 µM; NAD-dependent protein deacylase sirtuin-5, mitochondrial (Homo sapiens), Q9NXA8; actives 1.1% (n = 330,000); Purified SirT5, succinyl-peptide AMC, trypsin-coupled fluorescence; AID 652115, 2013; in the data active means inhibition above about 15%; inconclusive means no clear call, values can overlap the other calls
Target sequence (Q9NXA8 whole entry, looked up): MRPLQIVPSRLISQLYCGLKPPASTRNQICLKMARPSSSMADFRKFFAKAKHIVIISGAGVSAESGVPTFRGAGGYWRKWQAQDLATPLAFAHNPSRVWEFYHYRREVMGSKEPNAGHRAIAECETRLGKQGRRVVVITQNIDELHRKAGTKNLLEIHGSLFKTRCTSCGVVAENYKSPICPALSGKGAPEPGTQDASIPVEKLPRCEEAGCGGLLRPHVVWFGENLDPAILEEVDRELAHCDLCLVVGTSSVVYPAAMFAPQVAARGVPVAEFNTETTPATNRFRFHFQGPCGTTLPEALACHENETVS
XiGFP reactiv: activators of inactive X chromosome reactivation, primary screen, imaging, XiGFP fibroblasts, GFP high-content imaging, set 2 | AID 743238, 2013 | actives 0.055% (n = 360,000) | XiGFP mouse fibroblasts, % GFP-positive cells imaging, 3 d; cells co-treated with 5-aza-dC sensitizer; scaled so ellipticine positive control = 100% | activation, % at 7.58 µM;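 active means mean normalized replicate activation at least 10% and every replicate at or above 10%; inconclusive means only one of the two criteria met; inactive means mean below 10% and not all replicates reach 10%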;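 further: 0% = median of on-plate neutral control wells and 100% = ellipticine 6 µM median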
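Material: XiGFP fibroblasts, SV40-immortalized; Buffer or medium: DMEM containing 5-aza-dC; Compound dosing: single point; Times: 3 days compound exposure.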
FGF22 binding-2: binders of human FGF22 protein, dose response, FGF22 synaptogenesis inhibitor project, biophysical, thermal shift, cherry-pick retest. recombinant FGF22 thermal shift, SYPRO orange fluorescence. shares compounds with FGF22 binding-1. thermal shift activity, °C (ΔTm) at 38 µM. actives 2% (n = 1,000);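 active means fitted rise in melting shift crosses a set limit at or below the top valid dose tested; inconclusive means flat fit at mid-level activity, or a poor quality fit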
TSA no protein: compound-only thermal shift signal without protein, dose response, artefact control for FGF22 binder project, biochemical, cherry-picked samples, RT-PCR instrument | shares compounds with FGF22 binding-1 | compound-only SYPRO orange thermal shift counter-screen, no protein | AC50, µM (doses to about 38 µM) | actives 2% (n = 1,000);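 active means rising signal whose fitted curve reaches the 0.54 level within the top valid dose, showing a melting point, actives reach about 13 µM in these data; inactive means the rest, including activity in the opposite direction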; further: value is where the raw curve crosses a fixed level and not half-maximal
* marks the source's active call; other numbers are inactive results; [ ] = another dose, or the depositor's remark.

Results for COc1ccc(S(=O)(=O)Nc2ccc3c(c2)C(=O)N([C@H](C)CO)C[C@@H](C)[C@@H](CN(C)S(=O)(=O)c2ccc(F)cc2)OCCCC[C@H](C)O3)cc1 ?
ARNT-TACC3 inh: 6; FGF22 binding-1: 0; DENV2 CPE: 2; SIRT5 block: 10; XiGFP reactiv: 0

How did Cc1ccc(-n2cccc2/C=C2/C(=N)N3C(=NC2=O)SN=C3S(C)(=O)=O)cc1Cl do in these assays?
FN deposit inh: 7; ARNT-TACC3 inh: 2; XiGFP reactiv: 0

What do the screens show for `O=C(N[C@H]1C=C[C@H](CC(=O)N2CCC(Cc3ccccc3)CC2)O[C@H]1CO)c1cnccn1`?
FN deposit inh: -8; ARNT-TACC3 inh: 2; FGF22 binding-1: 0; DENV2 CPE: 20; SIRT5 block: 0; XiGFP reactiv: 0

What do the screens show for `O=C(N[C@@H]1C=C[C@@H](CC(=O)N2CCCCC2)O[C@@H]1CO)c1cccc(F)c1`?
FGF22 binding-1: 1.8*; DENV2 CPE: 3; SIRT5 block: 0; XiGFP reactiv: 1; FGF22 binding-2: -0.09[42 µM]; TSA no protein: inactive

Results for O=C(NCc1ccccc1)[C@@H]1CCCN1C(=O)[C@@H](NS(=O)(=O)c1ccc(F)cc1F)c1ccccc1 ?
FN deposit inh: 4; FGF22 binding-1: 0; DENV2 CPE: 14; SIRT5 block: 0; XiGFP reactiv: 0

What do the screens show for `Cc1ccc(S(=O)(=O)N(C)C[C@H]2Oc3c(NC(=O)CCCCCC(=O)Nc4ccccc4N)cccc3C(=O)N([C@@H](C)CO)C[C@H]2C)cc1`?
FGF22 binding-1: 1; DENV2 CPE: inconclusive; SIRT5 block: 3; XiGFP reactiv: 0

Results for O=C(Nc1cc(Cl)cc(Cl)c1)N[C@H]1CC[C@H](CCNS(=O)(=O)c2cccc(F)c2)O[C@@H]1CO ?
FN deposit inh: -5; FGF22 binding-1: 2.4*; DENV2 CPE: 2; SIRT5 block: 2; XiGFP reactiv: 0; FGF22 binding-2: 0.13[42 µM]; TSA no protein: inactive

Results for CCCC/C=C/C(NC(=O)CCc1ccccc1)c1ccccc1 (configuration not stated) ?
FN deposit inh: -3; ARNT-TACC3 inh: -10; FGF22 binding-1: 0; DENV2 CPE: 12; XiGFP reactiv: 1

Results for CC(C)(C)NC(=O)CN(C(=O)CNS(=O)(=O)c1ccc(Cl)cc1)c1ccc2c(c1)OCCO2 ?
FN deposit inh: 5; ARNT-TACC3 inh: -1; FGF22 binding-1: 40*; DENV2 CPE: 10; SIRT5 block: -1; XiGFP reactiv: 0; FGF22 binding-2: 0.1; TSA no protein: inactive

Results for c1cc(CN2[C@@H]3CNC[C@H]2C3c2ccc(-c3ccncc3)cc2)cc(-c2ccncc2)c1 (some centres not stated) ?
FN deposit inh: 3; DENV2 CPE: inconclusive; SIRT5 block: 6; XiGFP reactiv: 0

How did C[C@H]1CN([C@@H](C)CO)C(=O)c2cc(C#CC3(O)CCCC3)cnc2O[C@@H]1CN(C)Cc1cccnc1 do in these assays?
FN deposit inh: -9; ARNT-TACC3 inh: -12; FGF22 binding-1: 0; DENV2 CPE: -3; SIRT5 block: 3; XiGFP reactiv: -1

Results for C[C@@H]1CCCCO[C@H](CN(C)C(=O)Nc2cccc3ccccc23)[C@@H](C)CN([C@@H](C)CO)C(=O)c2cc(NC(=O)C3CCCCC3)ccc2O1 ?
ARNT-TACC3 inh: 2; FGF22 binding-1: 0; DENV2 CPE: -2; SIRT5 block: 12; XiGFP reactiv: -1

What do the screens show for `O=C(Nc1nc(-c2ccccn2)cs1)c1cc2ccccc2o1`?
FN deposit inh: 3; ARNT-TACC3 inh: 66*; FGF22 binding-1: 1.6*; DENV2 CPE: -5; SIRT5 block: -1; XiGFP reactiv: 0; FGF22 binding-2: -0.22; TSA no protein: inactive

Results for O=C(CNC(=O)c1cccc(Br)c1)N/N=C/c1cc(Br)cc(Br)c1O ?
FN deposit inh: 5; ARNT-TACC3 inh: 16; FGF22 binding-1: 1.7*; DENV2 CPE: -7; SIRT5 block: 2; XiGFP reactiv: 0; FGF22 binding-2: -0.14; TSA no protein: inactive

What do the screens show for `COC(=O)C(C)Oc1cc(OC(C)C(=O)OC)c2c(C)c(Cl)c(=O)oc2c1` (configuration not stated)?
FN deposit inh: -7; ARNT-TACC3 inh: 4; FGF22 binding-1: 1.6*; DENV2 CPE: -7; SIRT5 block: -51; XiGFP reactiv: 0; TSA no protein: inactive

What do the screens show for `Cn1ncc2c(Nc3ccc(O)cc3)nc(Cl)nc21`?
FN deposit inh: -2; ARNT-TACC3 inh: -17; FGF22 binding-1: 26*; DENV2 CPE: -6; SIRT5 block: 3; XiGFP reactiv: 0; FGF22 binding-2: -0.002; TSA no protein: inactive

How did C[C@H]1CN([C@@H](C)CO)S(=O)(=O)c2ccc(C3=CCCC3)cc2O[C@H]1CN(C)S(=O)(=O)c1ccc(F)cc1 do in these assays?
ARNT-TACC3 inh: -12; FGF22 binding-1: 0; DENV2 CPE: -4; SIRT5 block: 11; XiGFP reactiv: 0

How did Cc1noc(C)c1S(=O)(=O)N(C)C[C@@H]1Oc2ccc(NS(=O)(=O)c3ccccc3)cc2C(=O)N([C@@H](C)CO)C[C@@H]1C do in these assays?
ARNT-TACC3 inh: 10; DENV2 CPE: -12; SIRT5 block: -4; XiGFP reactiv: 0

Results for Cc1ccc(S(=O)(=O)c2nnn(-c3cccc(F)c3)c2N)cc1 ?
FN deposit inh: -5; ARNT-TACC3 inh: -2; FGF22 binding-1: 1.5*; DENV2 CPE: 3; SIRT5 block: -2; XiGFP reactiv: 0; FGF22 binding-2: -0.014; TSA no protein: inactive

What do the screens show for `O=C(Cc1cccnc1)N1CC2(C1)[C@@H](c1ccccc1)[C@H](CO)N2C(=O)C1CCOCC1`?
FN deposit inh: -27; DENV2 CPE: -12; SIRT5 block: -6; XiGFP reactiv: 0
